“Also recorded” adds a separate entry of the source. Read-outs that look alike come from different tables or passages of the source.
Columns and labels:
human TRPV1 = human TRPV1 (Homo sapiens, UniProt Q8NER1); assay: hTRPV1 antagonism, inhibition of activation by capsaicin; type: cell-based
body temperature = assay: Body temperature study; type: in vivo, mouse; details: at the given doses, oral
[1] = tested on: capsaicin-induced hypothermia; assay: Inhibition of capsaicin-induced hypothermia after oral administration; parameters: species or system mouse; details: in vivo
[2] = tested on: CCI-induced cold allodynia; assay: CCI-induced cold allodynia; type: in vivo; details: mouse, Bennett model, oral, 10 mg/kg
How it was run: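 Mice with chronic constriction injury (Bennett model) received test compound orally. Cold allodynia was then scored and expressed as % maximal possible effect. Groups were n = 10, reported as mean ± SEM, and compared with vehicle (p < 0.05).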

[3] = capsaicin 100 nM, FLIPR, hTRPV1 expressed in CHO cells

human TRPV1, sequence (Q8NER1 whole entry): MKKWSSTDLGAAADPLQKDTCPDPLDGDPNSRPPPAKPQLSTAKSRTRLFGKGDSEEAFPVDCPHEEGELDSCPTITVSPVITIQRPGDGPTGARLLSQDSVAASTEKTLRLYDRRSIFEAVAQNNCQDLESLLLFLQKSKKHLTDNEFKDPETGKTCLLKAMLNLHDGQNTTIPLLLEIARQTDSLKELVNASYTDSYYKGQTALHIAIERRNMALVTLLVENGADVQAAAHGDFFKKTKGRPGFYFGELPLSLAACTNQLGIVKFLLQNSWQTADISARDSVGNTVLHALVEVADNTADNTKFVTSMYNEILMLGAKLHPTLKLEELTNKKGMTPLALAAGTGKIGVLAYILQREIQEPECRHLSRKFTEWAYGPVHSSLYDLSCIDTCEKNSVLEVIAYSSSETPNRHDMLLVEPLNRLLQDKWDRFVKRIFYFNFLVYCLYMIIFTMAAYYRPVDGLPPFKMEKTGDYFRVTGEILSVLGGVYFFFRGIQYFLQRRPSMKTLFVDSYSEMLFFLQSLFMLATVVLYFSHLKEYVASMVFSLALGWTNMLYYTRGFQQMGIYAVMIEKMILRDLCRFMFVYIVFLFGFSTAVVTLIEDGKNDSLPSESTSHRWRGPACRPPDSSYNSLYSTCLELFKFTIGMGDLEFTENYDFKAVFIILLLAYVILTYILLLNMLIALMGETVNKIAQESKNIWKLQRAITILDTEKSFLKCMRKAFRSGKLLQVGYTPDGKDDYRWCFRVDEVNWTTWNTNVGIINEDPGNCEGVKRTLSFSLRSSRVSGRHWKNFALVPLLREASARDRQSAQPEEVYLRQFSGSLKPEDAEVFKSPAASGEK

CC(C(=O)NCc1ccc(C(F)(F)F)cc1SCCCO)c1ccc(NS(C)(=O)=O)c(F)c1 (centres unmarked) [Compound 42, 2-(3-Fluoro-4-(methylsulfonamido)phenyl)-N-(2-((3-hydroxypropyl)thio)-4-(trifluoro-methyl)benzyl)propanamide]
hTRPV1 antagonism in words (human TRPV1; [3]): loss of activity

CCCCCCOc1cc(C(F)(F)F)ccc1CNC(=O)C(C)c1ccc(NS(C)(=O)=O)c(F)c1 (centres unmarked) [Compound 31, 2-(3-Fluoro-4-(methylsulfonamido)phenyl)-N-(2-(hexyloxy)-4(trifluoromethyl)benzyl)propanamide]
Ki (human TRPV1): 700 to 800 pM

2-(2-Fluoro-4-(methylsulfonamido)phenyl)-N-(2-(4-(4-fluorobenzyl)piperidin-1-yl)-4-(trifluoromethyl)benzyl)propanamide [Compound 20]
Ki (human TRPV1; read-out: Ki (CAP), capsaicin 100 nM, FLIPR, hTRPV1 expressed in CHO cells): 400 pM

C[C@H](C(=O)NCc1ccc(C(F)(F)F)cc1SC1CCCCC1)c1ccc(NS(C)(=O)=O)c(F)c1 [Compound 44S]
Hyperthermia / body temperature effect of compound alone (body temperature): without hyperthermia; also recorded: did not show any hyperthermia; also recorded: thermoneutral
Effect on capsaicin-induced hypothermia in words [1]: blocked capsaicin-induced hypothermia
max antiallodynic efficacy in cold allodynia, MPE [2]: 57 % MPE

CC(C(=O)NCc1ccc(C(F)(F)F)cc1F)c1ccc(NS(C)(=O)=O)c(F)c1 (centres unmarked) [Compound 50, 2-(3-Fluoro-4-methanesulfonylamino-phenyl)-N-(2-fluoro-4-trlfluoromethyl-benzyl)-propioamide]
hTRPV1 antagonism in words (human TRPV1; [3]): weak antagonists

CC(C(=O)NCc1ccc(C(F)(F)F)cc1SC1CCCC1)c1ccc(NS(C)(=O)=O)c(F)c1 (centres unmarked) [Compound 43, 2-(3-Fluoro-4-(methylsulfonamido)phenyl)-N-(2-cyclopentylthio-4-(trifluoromethyl)-benzyl)propanamide]
Hyperthermia / body temperature effect of compound alone (body temperature): without hyperthermia; also recorded: did not show any hyperthermia; also recorded: thermoneutral
Effect on capsaicin-induced hypothermia in words [1]: blocked capsaicin-induced hypothermia

CC(C(=O)NCc1ccc(C(F)(F)F)cc1[N+](=O)[O-])c1ccc(NS(C)(=O)=O)c(F)c1 (centres unmarked) [Compound 52, 2-(3-Fluoro-4-methanesulfonylamino-phenyl)-N-(2-nitro-4-trifluoromethyl-benzyl)-propionamide]
hTRPV1 antagonism in words (human TRPV1; [3]): weak antagonists

CC(C(=O)NCc1ccc(C(F)(F)F)cc1N1CCOCC1)c1ccc(NS(C)(=O)=O)c(F)c1 (centres unmarked) [Compound 27, 2-(3-Fluoro-4-methanesulfonylamino-phenyl)-N-(2-morpholin-4-yl-4-trifluoromethyl-benzyl)-propionamide]
fold less potent than the corresponding piperidine surrogate (10) (human TRPV1; capsaicin antagonism, versus compound 10): ca. 4 fold

2-(3-Fluoro-4-(methylsulfonamido)phenyl)-N-(2-cyclopentylthio-4-(trifluoromethyl)-benzyl)propanamide [Compound 49]
hTRPV1 antagonism in words (human TRPV1; [3]): moderate antagonism

CC(C(=O)NCc1ccc(C(F)(F)F)cc1Cl)c1ccc(NS(C)(=O)=O)c(F)c1 (centres unmarked) [Compound 51, 2-(3-Fluoro-4-methanesulfonylamino-phenyl)-N-(2-chloro-4-trifluoromethyl-benzyl)-propionamide]
hTRPV1 antagonism in words (human TRPV1; [3]): good antagonism

CC(C(=O)NCc1ccc(C(F)(F)F)cc1-c1cccnc1)c1ccc(NS(C)(=O)=O)c(F)c1 (centres unmarked) [Compound 62, 2-(3-Fluoro-4-methanesulfonylamino-phenyl)-N-(2-pyridin-3-yl-4-trifluoromethylbe-nzyl)-propionamide]
hTRPV1 antagonism in words (human TRPV1; [3]): weak antagonist

— PMC6959537 (Bioorganic & medicinal chemistry, 2015)
